8 molecules from ChEMBL document CHEMBL4257579, “Analogs of penfluridol as chemotherapeutic agents with reduced central nervous system activity” (Bioorg Med Chem Lett, 2018) can be followed below.

Molecules are shown by their SMILES.

For data set [1], the target named is Sodium-dependent serotonin transporter (Homo sapiens, UniProt P31645). As to the kind of experiment: Displacement of [3H]Citalopram from human SERT expressed in HEK cells by radioligand binding assay. In kind it is cell-based. In general terms: Displacement assays read how much labelled ligand stays bound in the presence of the test substance.
Data set [2] concerns Mus musculus. As to the kind of experiment: Toxicity in C57BL/6J mouse assessed as effect on kidney weight at 5 mg/kg, ip treated daily for 7 consecutive days measured after 24 hrs post last dose. In kind it is organism-based. Particulars: in vivo; call rule not given here. The method, boiled down: (§1)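 Female C57BL6 mice treated 5 mg/kg i.p. once daily for seven days; killed 24 h after final injection and organs collected and weighed.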

Data set [3] has as its system Mus musculus. As to the kind of experiment: Toxicity in C57BL/6J mouse assessed as minerals level at 5 mg/kg, ip treated daily for 7 consecutive days measured after 24 hrs post last dose […]. In kind it is organism-based. Particulars: in vivo. The procedure, abridged:
(§2)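 Female C57BL6 mice given 5 mg/kg i.p. daily for 7 days; blood taken at sacrifice 24 h after last dose for clinical chemistry panel: electrolytes, minerals, total protein, albumin, globulin, A/G ratio, BUN, ALT, AST, GLDH, cholestasis markers, ALP, bilirubin, amylase, creatine kinase.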

A short description of data set [4]: Drug distribution in C57BL/6J mouse lung at 5 mg/kg, ip treated daily for 7 consecutive days measured after 24 hrs post last dose by LC/MS/MS analysis. Particulars: in vivo. In kind it is ADME, organism-based. The method, boiled down:
(§3)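 Female C57BL6 mice dosed 5 mg/kg i.p. once daily for seven consecutive days; sacrificed 24 h after last injection, organs stored at −80 °C. Plasma, brain, lungs and adipose tissue analysed by LC-MS/MS for drug concentration (nM); n = 5.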

Data set [5] has as its system Mus musculus. As to the kind of experiment: Toxicity in C57BL/6J mouse assessed as effect on lung weight at 5 mg/kg, ip treated daily for 7 consecutive days measured after 24 hrs post last dose. In kind it is organism-based. The following applies: in vivo. The procedure, abridged:
as §1

Data set [6] deals with Mus musculus. Put plainly: Toxicity in C57BL/6J mouse assessed as globulin level at 5 mg/kg, ip treated daily for 7 consecutive days measured after 24 hrs post last dose […]. In kind it is organism-based. Particulars: in vivo. The method, boiled down: as §2
Data set [7] deals with Mus musculus. As to the kind of experiment: Toxicity in C57BL/6J mouse assessed as alanine aminotransferase level at 5 mg/kg, ip treated daily for 7 consecutive days measured after 24 hrs post last dose […]. In kind it is organism-based. Particulars: in vivo. The method, boiled down:
as §2

For data set [8], the system named is Mus musculus. As to the kind of experiment: Toxicity in C57BL/6J mouse assessed as effect on brain weight at 5 mg/kg, ip treated daily for 7 consecutive days measured after 24 hrs post last dose. In kind it is organism-based. Particulars: in vivo. The procedure, abridged: as §1
A short description of data set [9]: Drug distribution in C57BL/6J mouse brain at 5 mg/kg, ip treated daily for 7 consecutive days measured after 24 hrs post last dose by LC/MS/MS analysis. Particulars: in vivo. In kind it is ADME, organism-based. The procedure, abridged: as §3
In data set [10] the test system is Mus musculus. Put plainly: Toxicity in C57BL/6J mouse assessed as ratio of albumin to globulin level at 5 mg/kg, ip treated daily for 7 consecutive days measured after 24 hrs post last dose […]. Particulars: in vivo. In kind it is organism-based. The method, boiled down:
as §2

Data set [11] concerns Mus musculus. As to the kind of experiment: Toxicity in C57BL/6J mouse assessed as aspartate aminotransferase level at 5 mg/kg, ip treated daily for 7 consecutive days measured after 24 hrs post last dose […]. In kind it is organism-based. Particulars: in vivo. The procedure, abridged:
as §2

Data set [12] deals with Mus musculus. As to the kind of experiment: Toxicity in C57BL/6J mouse assessed as effect on heart weight at 5 mg/kg, ip treated daily for 7 consecutive days measured after 24 hrs post last dose. Particulars: in vivo. In kind it is organism-based. The method, boiled down:
as §1

Data set [13] has as its target 5-hydroxytryptamine receptor 5A (Homo sapiens, UniProt P47898). Put plainly: Displacement of [3H]LSD from human 5-HT5A receptor expressed in Flp-In CHO cells by radioligand binding assay. In kind it is cell-based.
Data set [14] has as its system Mus musculus. Put plainly: Toxicity in C57BL/6J mouse assessed as albumin level at 5 mg/kg, ip treated daily for 7 consecutive days measured after 24 hrs post last dose […]. In kind it is organism-based. The following applies: in vivo. The procedure, abridged:
as §2

In data set [15] the test system is Mus musculus. As to the kind of experiment: Toxicity in C57BL/6J mouse assessed as cholestasis level at 5 mg/kg, ip treated daily for 7 consecutive days measured after 24 hrs post last dose […]. In kind it is organism-based. Particulars: in vivo. The procedure, abridged:
as §2

A short description of data set [16]: Drug distribution in C57BL/6J mouse adipose tissue at 5 mg/kg, ip treated daily for 7 consecutive days measured after 24 hrs post last dose by LC/MS/MS analysis. In kind it is ADME, organism-based. Particulars: in vivo. The method, boiled down: as §3
The subject of data set [17] is Mus musculus. Put plainly: Toxicity in C57BL/6J mouse assessed as amylase level at 5 mg/kg, ip treated daily for 7 consecutive days measured after 24 hrs post last dose […]. In kind it is organism-based. Particulars: in vivo. The method, boiled down:
as §2

Data set [18] concerns Mus musculus. Put plainly: Toxicity in C57BL/6J mouse assessed as creatine kinase level at 5 mg/kg, ip treated daily for 7 consecutive days measured after 24 hrs post last dose […]. Particulars: in vivo. In kind it is organism-based. The method, boiled down: as §2
Data set [19] has as its system Mus musculus. Put plainly: Toxicity in C57BL/6J mouse assessed as total protein level at 5 mg/kg, ip treated daily for 7 consecutive days measured after 24 hrs post last dose […]. The following applies: in vivo. In kind it is organism-based. The procedure, abridged:
as §2

Data set [20] concerns Mus musculus. Put plainly: Toxicity in C57BL/6J mouse assessed as bilirubin level at 5 mg/kg, ip treated daily for 7 consecutive days measured after 24 hrs post last dose […]. In kind it is organism-based. The following applies: in vivo. The procedure, abridged:
as §2

The subject of data set [21] is Mus musculus. As to the kind of experiment: Toxicity in C57BL/6J mouse assessed as effect on liver weight at 5 mg/kg, ip treated daily for 7 consecutive days measured after 24 hrs post last dose. In kind it is organism-based. The following applies: in vivo. The procedure, abridged:
as §1

Data set [22] deals with Mus musculus. As to the kind of experiment: Toxicity in C57BL/6J mouse assessed as electrolytes level at 5 mg/kg, ip treated daily for 7 consecutive days measured after 24 hrs post last dose […]. In kind it is organism-based. The following applies: in vivo. The procedure, abridged: as §2
Data set [23] relates to Mus musculus. As to the kind of experiment: Toxicity in C57BL/6J mouse assessed as effect on spleen weight at 5 mg/kg, ip treated daily for 7 consecutive days measured after 24 hrs post last dose. In kind it is organism-based. Particulars: in vivo. The method, boiled down:
as §1

Data set [24] addresses Histamine H1 receptor (Homo sapiens, UniProt P35367). Put plainly: Displacement of [3H]Pyrilamine from human H1 receptor expressed in HEK cells by radioligand binding assay relative to control. Details: concentration or dose not given beside the values. In kind it is cell-based. The following applies: concentration not given here.
Data set [25] is described as follows: Tmax in C57BL/6J mouse brain at 10 mg/kg, ip treated daily for 7 consecutive days by LC/MS/MS analysis. In kind it is ADME, organism-based.
The target in data set [26] is T1, Beta-3 adrenergic receptor (Homo sapiens, UniProt P13945). As to the kind of experiment: Displacement of [3H]CGP12177 from human beta 3 adrenergic receptor expressed in HEK293FlpIN cells by radioligand binding assay. In kind it is cell-based. The procedure, abridged:
(§4)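 Ki values were calculated from the radioligand displacement data.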
Target sequence in this assay (P13945 whole entry): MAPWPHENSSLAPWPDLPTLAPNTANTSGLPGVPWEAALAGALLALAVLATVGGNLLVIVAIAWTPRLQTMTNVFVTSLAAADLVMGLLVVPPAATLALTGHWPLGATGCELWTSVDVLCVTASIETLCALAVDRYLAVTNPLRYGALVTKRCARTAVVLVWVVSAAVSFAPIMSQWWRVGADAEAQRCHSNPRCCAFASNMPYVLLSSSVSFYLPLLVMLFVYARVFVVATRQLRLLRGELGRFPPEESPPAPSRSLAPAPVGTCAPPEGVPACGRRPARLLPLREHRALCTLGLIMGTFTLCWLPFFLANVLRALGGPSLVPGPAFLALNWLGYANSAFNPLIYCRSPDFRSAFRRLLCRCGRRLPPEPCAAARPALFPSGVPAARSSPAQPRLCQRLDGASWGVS

Data set [27] addresses Alpha-1D adrenergic receptor (Homo sapiens) (UniProt P25100). Put plainly: Displacement of [3H]Prazosin from human alpha 1D adrenergic receptor expressed in HEK cells by radioligand binding assay relative to control. In kind it is cell-based. Particulars: concentration not given here.
Data set [28] deals with Alpha-2B adrenergic receptor (Homo sapiens) (UniProt P18089). As to the kind of experiment: Displacement of [3H]Rauwolscine from human alpha 2B adrenergic receptor expressed in HEK293T cells by radioligand binding assay relative to control. In kind it is cell-based. Particulars: concentration not given here.
The target of data set [29] is Alpha-2B adrenergic receptor (Homo sapiens, UniProt P18089). Put plainly: Displacement of [3H]Rauwolscine from human alpha 2B adrenergic receptor expressed in HEK293T cells by radioligand binding assay. In kind it is cell-based. The method, boiled down: as §4
Data set [30] concerns the target T1, Beta-3 adrenergic receptor. Put plainly: Displacement of [3H]CGP12177 from human beta 3 adrenergic receptor expressed in HEK293FlpIN cells by radioligand binding assay relative to control. In kind it is cell-based. The following applies: concentration not given here.
Target sequence in this assay (P13945 whole entry, looked up): as the sequence (P13945 whole entry) above
The target of data set [31] is Alpha-2C adrenergic receptor (Homo sapiens, UniProt P18825). As to the kind of experiment: Displacement of [3H]Rauwolscine from human alpha 2C adrenergic receptor expressed in MDCK cells by radioligand binding assay. In kind it is cell-based. The procedure, abridged:
as §4

Data set [32] addresses Alpha-2C adrenergic receptor (Homo sapiens) (UniProt P18825). As to the kind of experiment: Displacement of [3H]Rauwolscine from human alpha 2C adrenergic receptor expressed in MDCK cells by radioligand binding assay relative to control. In kind it is cell-based. Particulars: concentration not given here.
For data set [33], the target named is Alpha-1D adrenergic receptor (Homo sapiens, UniProt P25100). Put plainly: Displacement of [3H]Prazosin from human alpha 1D adrenergic receptor expressed in HEK cells by radioligand binding assay. In kind it is cell-based. The procedure, abridged: as §4
Sequence of Alpha-1D adrenergic receptor (P25100 whole entry): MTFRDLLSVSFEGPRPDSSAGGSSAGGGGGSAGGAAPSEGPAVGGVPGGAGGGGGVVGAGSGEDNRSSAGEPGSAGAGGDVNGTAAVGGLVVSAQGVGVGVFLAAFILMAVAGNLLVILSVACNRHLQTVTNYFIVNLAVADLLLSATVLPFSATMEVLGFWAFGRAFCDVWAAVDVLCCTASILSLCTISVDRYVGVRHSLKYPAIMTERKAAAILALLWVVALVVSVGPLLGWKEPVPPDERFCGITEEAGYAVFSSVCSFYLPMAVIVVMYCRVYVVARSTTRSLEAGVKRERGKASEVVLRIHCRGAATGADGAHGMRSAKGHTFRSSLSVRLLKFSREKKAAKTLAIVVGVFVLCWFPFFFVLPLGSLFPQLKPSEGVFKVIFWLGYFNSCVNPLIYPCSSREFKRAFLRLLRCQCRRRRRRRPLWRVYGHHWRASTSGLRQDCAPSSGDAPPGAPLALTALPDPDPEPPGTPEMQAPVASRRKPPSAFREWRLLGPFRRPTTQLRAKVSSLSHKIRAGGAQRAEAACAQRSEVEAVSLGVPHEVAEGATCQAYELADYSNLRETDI

Sequence of Histamine H1 receptor (P35367 whole entry): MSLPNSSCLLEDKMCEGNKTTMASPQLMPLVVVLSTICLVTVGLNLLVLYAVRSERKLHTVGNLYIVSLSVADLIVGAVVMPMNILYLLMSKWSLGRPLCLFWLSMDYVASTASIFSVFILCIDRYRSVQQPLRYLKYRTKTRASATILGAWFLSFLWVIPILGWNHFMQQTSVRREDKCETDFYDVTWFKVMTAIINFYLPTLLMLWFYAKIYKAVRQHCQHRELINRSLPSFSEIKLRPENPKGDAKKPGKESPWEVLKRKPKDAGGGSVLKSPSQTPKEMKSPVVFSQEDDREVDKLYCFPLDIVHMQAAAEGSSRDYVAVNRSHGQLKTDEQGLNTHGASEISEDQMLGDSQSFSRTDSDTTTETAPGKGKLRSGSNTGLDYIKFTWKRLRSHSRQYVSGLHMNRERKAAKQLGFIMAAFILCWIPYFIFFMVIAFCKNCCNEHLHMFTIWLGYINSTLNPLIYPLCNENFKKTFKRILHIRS
Sequence of Sodium-dependent serotonin transporter (P31645 whole entry): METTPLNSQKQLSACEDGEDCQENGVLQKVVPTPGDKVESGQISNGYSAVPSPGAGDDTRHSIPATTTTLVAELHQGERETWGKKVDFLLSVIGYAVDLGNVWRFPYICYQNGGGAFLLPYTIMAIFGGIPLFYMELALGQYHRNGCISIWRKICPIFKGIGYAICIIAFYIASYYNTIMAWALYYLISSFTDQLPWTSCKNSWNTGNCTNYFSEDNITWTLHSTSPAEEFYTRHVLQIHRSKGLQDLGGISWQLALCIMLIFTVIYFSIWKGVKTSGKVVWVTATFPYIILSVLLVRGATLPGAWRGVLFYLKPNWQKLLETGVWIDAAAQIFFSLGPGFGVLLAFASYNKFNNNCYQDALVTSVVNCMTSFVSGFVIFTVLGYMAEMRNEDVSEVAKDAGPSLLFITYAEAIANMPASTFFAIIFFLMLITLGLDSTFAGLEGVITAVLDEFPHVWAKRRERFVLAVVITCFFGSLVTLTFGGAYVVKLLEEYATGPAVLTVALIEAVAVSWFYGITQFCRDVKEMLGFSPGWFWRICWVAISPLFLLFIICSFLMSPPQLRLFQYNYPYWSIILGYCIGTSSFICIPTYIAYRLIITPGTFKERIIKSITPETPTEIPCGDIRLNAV
Sequence of 5-hydroxytryptamine receptor 5A (P47898 whole entry): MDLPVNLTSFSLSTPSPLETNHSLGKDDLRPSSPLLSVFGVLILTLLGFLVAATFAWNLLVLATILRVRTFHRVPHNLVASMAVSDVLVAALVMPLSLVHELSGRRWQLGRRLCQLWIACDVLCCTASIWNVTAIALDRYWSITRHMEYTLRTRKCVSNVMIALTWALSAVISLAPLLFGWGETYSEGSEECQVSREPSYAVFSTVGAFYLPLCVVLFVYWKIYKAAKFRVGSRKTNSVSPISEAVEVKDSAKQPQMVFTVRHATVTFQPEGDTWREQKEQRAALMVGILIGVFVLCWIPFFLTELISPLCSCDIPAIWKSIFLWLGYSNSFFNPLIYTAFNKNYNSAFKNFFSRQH
Sequence of Alpha-1D adrenergic receptor (Homo sapiens) (P25100 whole entry): as the sequence (P25100 whole entry) above
Sequence of Alpha-2C adrenergic receptor (Homo sapiens) (P18825 whole entry): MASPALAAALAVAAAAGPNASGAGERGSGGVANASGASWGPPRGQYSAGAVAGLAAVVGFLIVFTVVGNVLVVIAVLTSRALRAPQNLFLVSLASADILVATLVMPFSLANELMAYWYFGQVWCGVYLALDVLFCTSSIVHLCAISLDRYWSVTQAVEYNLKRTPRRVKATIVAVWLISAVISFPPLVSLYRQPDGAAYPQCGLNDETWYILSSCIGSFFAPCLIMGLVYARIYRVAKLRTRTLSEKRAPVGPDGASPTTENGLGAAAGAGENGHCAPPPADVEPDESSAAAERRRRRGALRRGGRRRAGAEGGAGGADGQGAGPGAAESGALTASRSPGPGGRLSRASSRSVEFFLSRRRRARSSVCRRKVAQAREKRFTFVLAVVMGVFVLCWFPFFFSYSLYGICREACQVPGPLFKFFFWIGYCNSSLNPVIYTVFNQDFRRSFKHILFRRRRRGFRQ
Sequence of Alpha-2C adrenergic receptor (P18825 whole entry): as above
Sequence of Alpha-2B adrenergic receptor (Homo sapiens) (P18089 whole entry): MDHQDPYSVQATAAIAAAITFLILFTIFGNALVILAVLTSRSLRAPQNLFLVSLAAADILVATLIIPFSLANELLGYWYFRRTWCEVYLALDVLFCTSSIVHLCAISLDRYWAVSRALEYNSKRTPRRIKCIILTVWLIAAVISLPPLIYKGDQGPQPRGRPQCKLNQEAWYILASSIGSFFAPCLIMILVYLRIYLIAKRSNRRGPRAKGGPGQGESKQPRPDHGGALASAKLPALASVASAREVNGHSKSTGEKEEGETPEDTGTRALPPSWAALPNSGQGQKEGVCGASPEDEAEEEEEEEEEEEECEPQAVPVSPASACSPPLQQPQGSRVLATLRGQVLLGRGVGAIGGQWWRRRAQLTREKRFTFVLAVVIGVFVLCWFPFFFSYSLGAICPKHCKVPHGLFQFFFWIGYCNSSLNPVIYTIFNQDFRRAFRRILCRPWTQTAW
Sequence of Alpha-2B adrenergic receptor (P18089 whole entry): as above

As a reminder, the Ki is a dissociation constant, usually derived from enzyme kinetics or from competition with a known ligand. Turning to `OC1(c2ccc(Cl)c(C(F)(F)F)c2)CCN(CCCCC(c2ccc(F)cc2)c2ccc(F)cc2)CC1`, the Ki in data set [1] came to 428 nM; in data set [13] (read-out: Ki), 894 nM. The Activity result in [2], in [3], in data set [5], in data set [6], in data set [7] and in data set [8] was “Non-Toxic” in each case. Further, the Activity result in data set [10], in data set [11], in data set [12], in data set [14], in [15] and in data set [17] was “Non-Toxic” in each case. For the same molecule, the Activity entry in data set [18], in data set [19], in data set [20], in [21], in data set [22] and in [23] was “Non-Toxic” each time. Further, the Drug uptake result in data set [4], in data set [9] and in data set [16] was “Active” each time.
Turning to `OC1(c2ccc(Cl)c(C(F)(F)F)c2)CCN(CCCC(c2ccccc2)c2ccccc2)CC1`, the Ki in [1] was 1180 nM; in data set [13] (cho) it was “Not Active”.
By inhibition is commonly meant how much of the control response was suppressed. As for `OC1(c2ccc(Cl)c(C(F)(F)F)c2)CCN(CCCCCc2ccc(F)cc2)CC1`, the inhibition in [24] came to 69.2%.
In general, Tmax refers to the time from dosing to the highest level. Turning to `COc1ccc(N(CCCCN2CCC(O)(c3ccc(Cl)c(C(F)(F)F)c3)CC2)c2ccc(OC)cc2)cc1`, the Ki in data set [1] was found to be 1310 nM; in data set [13] (read-out: Ki) it was 4970 nM. Besides, the Activity result in [2], in data set [3], in [5], in data set [6], in data set [7] and in [8] was “Non-Toxic” each time. Also, the Activity entry in [10], in data set [11], in data set [12], in data set [14], in [15] and in [17] was “Non-Toxic” throughout. The Activity entry in [18], in data set [19], in data set [20], in data set [21], in data set [22] and in [23] was “Non-Toxic” throughout. Further, the Drug uptake result in data set [4], in data set [9] and in data set [16] was “Active” throughout. The inhibition in data set [24] stood at 71.9%. In addition, the Tmax in data set [25] was 6 h.
Molecule `OC1(c2ccc(Cl)c(C(F)(F)F)c2)CCN(CCCN(c2ccc(F)cc2)c2ccc(F)cc2)CC1` had a Ki in data set [1] of 903 nM. In data set [24], the inhibition was determined as 88.5%.
`OC1(c2ccc(Cl)c(C(F)(F)F)c2)CCN(CCCCN(c2ccc(F)cc2)c2ccc(F)cc2)CC1`: the Ki in data set [1] came out at 10000 nM; in data set [13] (read-out: Ki), 4150 nM.
Regarding `OC1(c2ccc(Cl)c(C(F)(F)F)c2)CCN(CCCC(c2ccc(F)cc2)c2ccc(F)cc2)CC1` [PENFLURIDOL], the Ki in data set [26] stood at 515 nM; in data set [29], 401 nM; in data set [31] it was 445 nM; in data set [33] it was 602 nM. The inhibition in data set [27] is 95.7%; in [28], 95.6%; in [24] it was 84%; in data set [30], 94%; in data set [32] it was 100%. For the same molecule, the Drug uptake result in data set [4] and in data set [16] was “Active” in each case.
In turn, `OC1(c2ccc(Cl)c(C(F)(F)F)c2)CCN(CCCC=C(c2ccc(F)cc2)c2ccc(F)cc2)CC1` displayed an inhibition in data set [24] of 64.6%.
